Data taken from ChEMBL document CHEMBL1158097, “Kahalalide derivatives from the Indian sacoglossan mollusk Elysia grandifolia” (J Nat Prod, 2006).
Active and inactive are the calls of the source. No cut-off for these calls is given here.

Experiments:
MCF7 = assay: Cytotoxicity against human MCF7 cells after 24 hrs by MTT assay; format: functional, cell-based; conditions: MCF7, 24 h
Summary of the method: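 MCF7 cells were exposed to compounds for 24 h, and viability was read as MTT reduction by absorbance of reduced MTT at 560 nm. DMSO served as control. Data are mean ± SEM, n = 3.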

[1] = Cytotoxicity against mouse L1578Y cells after 24 hrs by MTT assay; format: functional, cell-based
HeLa = assay: Cytotoxicity against human HeLa cells after 24 hrs by MTT assay; format: functional, cell-based
H4IIE = assay: Cytotoxicity against rat H4IIE cells after 24 hrs by MTT assay; format: functional, cell-based
PC-12 = assay: Cytotoxicity against rat PC12 cells after 24 hrs by MTT assay; format: functional, cell-based
Cladosporium herbarum = assay: Antifungal activity against Cladosporium herbarum DSM 62121 at 5 ug/disk after 24 hrs by agar diffusion assay; format: functional; conditions: for zone of inhibition at 5 µg/disc: DSM 62121, 24 h, read-out: IZ
Cladosporium cucumerinum = assay: Antifungal activity against Cladosporium cucumerinum DSM 62122 at 5 ug/disk after 24 hrs by agar diffusion assay; format: functional; conditions: for zone of inhibition at 5 µg/disc: DSM 62122, 24 h, read-out: IZ
Saccharomyces cerevisiae = assay: Antifungal activity against Saccharomyces cerevisiae DSM 1333 at 5 ug/disk after 24 hrs by agar diffusion assay; format: functional, organism-based
Bacillus subtilis = assay: Antibacterial activity against Bacillus subtilis DSM 2109 at 5 ug/disk after 24 hrs by agar diffusion assay; format: functional, organism-based
Escherichia coli = assay: Antibacterial activity against Escherichia coli DSM 10290 at 5 ug/disk after 24 hrs by agar diffusion assay; format: functional, organism-based

`CC(C)CCCCCC1CC(=O)N[C@H](C)C(=O)N[C@H](C)C(=O)NC(CC(C)C)C(=O)N2CCC[C@H]2C(=O)NC(CC(C)C)C(=O)N[C@@H](Cc2c[nH]c3ccccc23)C(=O)O1` (some centres undefined) [KAHALALIDE E] showed an IC50 (MCF7) of 4.5 µM.
For `C/C=C1\NC(=O)[C@H](Cc2ccccc2)NC(=O)[C@@H](C(C)C)NC(=O)[C@@H]([C@H](C)CC)NC(=O)[C@H](NC(=O)[C@H](NC(=O)[C@H](CCCN)NC(=O)[C@H]2CCCN2C(=O)[C@H](NC(=O)[C@@H](NC(=O)[C@@H](NC(=O)[C@H](NC(=O)CCCC(C)C)C(C)C)[C@@H](C)O)C(C)C)C(C)C)[C@H](C)CC)[C@H](C)OC(=O)[C@H](C(C)C)NC1=O` [KAHALALIDE F], the IC50 (MCF7) was 0.22 µM, the IC50 [1] was 4.26 µM and the Activity (HeLa) was “inactive”. The Activity (H4IIE) was “inactive”, the Activity (PC-12) was “inactive” and the zone of inhibition at 5 µg/disc (Cladosporium herbarum) was 17 mm. For the same compound, the zone of inhibition at 5 µg/disc (Cladosporium cucumerinum) was 24 mm, the Activity (Saccharomyces cerevisiae) was “inactive” and the Activity (Bacillus subtilis) was “inactive”. The Activity (Escherichia coli) was “inactive”.
In the case of `C/C=C1\NC(=O)[C@H](Cc2ccccc2)NC(=O)C(C(C)C)NC(=O)C(C(C)C)NC(=O)[C@H](NC(=O)[C@H](NC(=O)[C@H](CCCN)NC(=O)[C@H]2CCCN2C(=O)C(NC(=O)C(NC(=O)C(NC(=O)[C@@H](CCC(=O)O)NC(=O)CCCCCC(C)C)C(C)C)C(C)C)C(C)C)[C@@H](C)CC)[C@@H](C)OC(=O)C(C(C)C)NC1=O` (some centres undefined) [KAHALALIDE R], the IC50 (MCF7) is reported as 0.14 µM, the IC50 [1] is reported as 4.28 µM and the Activity (HeLa) is reported as “inactive”. The Activity (H4IIE) was “inactive”, the Activity (PC-12) was “inactive” and the zone of inhibition at 5 µg/disc (Cladosporium herbarum) was 16 mm. For the same compound, the zone of inhibition at 5 µg/disc (Cladosporium cucumerinum) was 24 mm, the Activity (Saccharomyces cerevisiae) was “inactive” and the Activity (Bacillus subtilis) was “inactive”. The Activity (Escherichia coli) was “inactive”.
In the case of `C/C=C1\NC(=O)[C@H](Cc2ccccc2)NC(=O)C(C(C)C)NC(=O)C(C(C)C)NC(=O)[C@H](NC(=O)[C@H](NC(=O)[C@H](CCCN)NC(=O)[C@H]2CCCN2C(=O)C(NC(=O)C(NC(=O)C(NC(=O)[C@@H](CCC(=O)O)NC(=O)CCCC(O)CC(C)C)C(C)C)C(C)C)C(C)C)[C@@H](C)CC)[C@@H](C)OC(=O)C(C(C)C)NC1=O` (some centres undefined) [KAHALALIDE S], the IC50 (MCF7) is reported as 3.55 µM, the Activity (Cladosporium herbarum) is reported as “inactive” and the Activity (Cladosporium cucumerinum) is reported as “inactive”. The Activity (Saccharomyces cerevisiae) was “inactive”, the Activity (Bacillus subtilis) was “inactive” and the Activity (Escherichia coli) was “inactive”.
For NYSTATIN, the inhibition zone (IZ) (Cladosporium herbarum) was 19 mm and the inhibition zone (IZ) (Cladosporium cucumerinum) was 39 mm.
